Compound activity: PubChem, The Scripps Research Institute Molecular Screening Center
Compounds with a hit are over-represented: about 1.8% of the library has one in this group of screens.
CHRM4 PAM = potentiates acetylcholine response at human M4 receptor; P08173; CHO-K1 hM4/Gqi5, Fluo-8 calcium fluorescence, ACh EC20; 0% = ACh EC20, 100% = maximal ACh; activation, % at 3 µM; 0.4% of 360,000 active;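 active = activation above its plate's cutoff, the mean activation of sample wells plus 3 SD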
M5 antag = CHRM5 antagonism in calcium assay; 0.59% of 360,000 active; AID 624040; P08912; CHO-hM5 cells, Fluo-8 calcium fluorescence, ACh EC80; inhibition, % at 3 µM;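 active = inhibition above a per-plate cutoff, the mean of that plate's test compounds plus 3 SD, cut at about 27% in these data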;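 note: 0% = acetylcholine EC80 with DMSO and 100% = DMSO without agonist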
Target sequence (P08912 whole entry, looked up): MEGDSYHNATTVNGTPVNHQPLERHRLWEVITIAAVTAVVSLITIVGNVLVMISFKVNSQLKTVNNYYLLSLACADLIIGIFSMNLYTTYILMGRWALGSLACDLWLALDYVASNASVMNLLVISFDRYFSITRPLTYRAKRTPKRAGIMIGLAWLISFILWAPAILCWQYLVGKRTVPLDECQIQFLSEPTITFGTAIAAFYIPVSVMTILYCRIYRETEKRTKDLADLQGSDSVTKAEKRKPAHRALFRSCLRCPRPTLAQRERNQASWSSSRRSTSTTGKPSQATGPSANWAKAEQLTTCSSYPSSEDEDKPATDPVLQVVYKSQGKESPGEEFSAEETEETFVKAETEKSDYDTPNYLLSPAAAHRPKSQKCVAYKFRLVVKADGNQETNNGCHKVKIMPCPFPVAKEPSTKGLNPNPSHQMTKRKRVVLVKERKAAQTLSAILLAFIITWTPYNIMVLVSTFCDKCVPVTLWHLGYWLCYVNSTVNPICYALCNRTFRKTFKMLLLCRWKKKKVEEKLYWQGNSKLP
CHRM4 agonist = CHRM4 agonism in calcium assay. AID 624127. P08173. 0.14% of 360,000 active. activation, % at 3 µM. CHO-K1 hM4/Gqi5, Fluo-8 calcium fluorescence; vehicle 0%, full acetylcholine response 100%;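 active = activation above the run mean over all test wells plus 3 SD, cut at about 32% in these data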;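 note: peak over basal fluorescence ratio per well then scaled between controls; 0% = DMSO wells and 100% = acetylcholine at EC100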
CHRM5 PAM = positive allosteric modulators of human muscarinic M5 receptor; P08912; CHO-K1 hM5, Fluo-8 calcium, ACh EC20 PAM; 0% = ACh EC20, 100% = ACh EC100; activation, % at 3 µM; 0.3% of 360,000 active; AID 624038;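 active = activation above the run cutoff, the mean activation of all test compounds plus 3 SD, cut at about 18% in these data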
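Assay system: CHO-K1 hM5 cells. Also added: acetylcholine at EC20 concentration, added after compound. Dosing: 3 µM, single dose. Times: compound preincubation 140 s before EC20 acetylcholine addition. Signal: Fluo-8 calcium fluorescence. Measure: % activation relative to EC20 and EC100 ACh responses. Repeats: singlicate, one well per test compound.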
M5 ag = CHRM5 agonism in calcium assay | P08912 | activation, % at 3 µM | CHO-K1 hM5 cells, Fluo-8 calcium fluorescence; 0% DMSO wells, 100% maximal acetylcholine response | 0.19% of 360,000 active;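 active = activation above the run's mean over test compounds plus 3 SD, cut at about 23% in these data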;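 note: signal is peak over basal fluorescence ratio across the kinetic read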
CHRM4 antagonist = blocks acetylcholine activation of human M4 receptor; 0.73% of 360,000 active; P08173; CHO-hM4 cells, ACh EC80, Fluo-8 calcium fluorescence; inhibition, % at 3 µM;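 active = inhibition above its plate's cutoff, the mean inhibition of sample wells plus 3 SD, cut at about 27% in these data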;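 note: 0% = acetylcholine EC80 with DMSO and 100% = DMSO without agonist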
Starred values were filed as active, the others as inactive; ! = not confirmed by another sample.

SMILES | CHRM4 PAM | M5 antag | CHRM4 agonist | CHRM5 PAM | M5 ag | CHRM4 antagonist
CCOC(=O)C1SC2(C(F)(F)F)CC1(O)c1c(C)cc(C)nc1O2 (configuration not stated) | 45* | -7 | -2 | 14 | 0 | -16
CCC(=NCc1ccco1)c1c(O)n(-c2ccc(Cl)cc2)c(=O)[nH]c1=O | 3 | 8 | 1 | 26* | 11 | -11
O=[N+]([O-])c1ccc(N2CCCCC2)c2ncccc12 | 1 | 27 | 0 | -10 | -7 | 3
CC(C)=CCc1c(O)cc2c(c1O)C(=O)CC(c1ccc(O)cc1)O2 (configuration not stated) | 6 | 2 | 11 | 1 | 14 | -9
CC=C(CC)C1(CCC)C(=O)NC(=S)NC1=O | 8 | 7 | 1 | -6 | -1 | 3
COC(=O)C1=C(c2cccc(OCc3ccccc3)c2)C[C@@H]2CC[C@H]1N2C(=O)NCCOc1ccccc1 | 5 | 9 | 1 | 4 | 0 | -1
c1ccc(CCCN2CCN(CCOC(c3ccccc3)c3ccccc3)CC2)cc1 | -18 | 18 | 7 | -19 | -1 | 47*
CCCCCN1C(=O)c2ccccc2[C@@]2(C(=O)OCC)Cc3cc(OC)ccc3[C@@H]12 | 3 | 7 | -2 | 0 | -1 | 4
Cc1cccc(OCC(O)CN2CC2)c1 (configuration not stated) | 5 | 4 | 0 | 10 | 3 | -10
CC1(C)CCCN1CCC(C(N)=O)(c1ccccc1)c1ccccc1 | -10 | 99* | 0 | -36 | -11 | 98*
CN1CN=C(N[N+](=O)[O-])N(Cc2ccco2)C1 | 7 | -3 | 0 | 4 | -2 | 4
CN(C)P(=NC(=S)c1cccn1C)(N(C)C)N(C)C | -15 | 27* | 1 | -26 | -7 | 20
Cc1ccc(-c2cc(-c3ccc(C)cc3)[n+](-c3ccc(C(=O)[O-])cc3)c(-c3ccc(C)cc3)c2)cc1 | 4 | 6 | 0 | 0 | -9 | -1
C[C@]12CC[C@H](OS(=O)(=O)O)CC1=CC[C@@H]1[C@@H]2CC[C@]2(C)C(=O)CC[C@@H]12 | -1 | 3 | 0 | -3 | 0 | 71*!
Cc1ccccc1C(O)(Cc1ccccc1)C1CN2CCC1CC2 (configuration not stated) | -15 | 92* | 4 | -30 | -13 | 76*
COC(=O)C1=C(c2ccc(F)cc2OCc2ccccc2)C[C@@H]2CC[C@H]1N2C(=O)N1CCC(C)CC1 | -16 | 15 | 1 | -35 | -9 | 38*
N#CC1c2ccccc2-n2nncc2CN1Cc1cc(Cl)cc(Cl)c1 (configuration not stated) | -10 | -3 | 7 | 11 | 13 | 20
COc1ccccc1CCNC1C2CC3CC(C2)CC1C3 (configuration not stated) | -14 | 8 | 1 | -7 | -8 | 32*
O=S(=O)(c1ccccc1)C1CN1c1c(F)c(F)c(F)c(F)c1F (configuration not stated) | 8 | -1 | 0 | 1 | -2 | -9
Fc1ccc(C(OCCN2CCCC2)c2ccc(Br)cc2)cc1 (configuration not stated) | -34 | 38* | 9 | -18 | -5 | 16
NC(Cc1ccccc1)Cc1ccccc1 | 5 | 12 | 2 | 4 | -2 | -2
C[C@]12CCC(=O)C=C1CCC1C2CC[C@@]2(C)C1CC[C@]2(C)O (some centres not stated) | -6 | 18 | 6 | -11 | 0 | 1
CCC1(Cc2ccccc2)C(=O)NC(=S)N(C)C1=O (configuration not stated) | 3 | 1 | -1 | -2 | -5 | -9
COc1cccc(C(c2nnnn2C(C)(C)C)N2CCC3(CC2)C(=O)NCN3c2ccccc2)c1OC (configuration not stated) | -3 | 7 | 18 | -8 | 8 | -8
Cc1ccc(-c2nc3ccccc3c(=O)n2-c2cccc(O)c2)cc1 | 2 | 1 | 3 | -4 | -3 | -4
SMILES | CHRM4 PAM | M5 antag | CHRM4 agonist | CHRM5 PAM | M5 ag | CHRM4 antagonist
CC(Cc1ccccc1Sc1ccc(O)cc1)N(C)C (configuration not stated) | -20 | 91* | 4 | -21 | -5 | 42*
C[C@@H]1CN([C@@H](C)CO)C(=O)CCCn2cc(nn2)CO[C@H]1CN(C)C(=O)Oc1ccc2ccccc2c1 | 6 | -1 | 1 | 3 | 0 | -9
O=c1[nH]oc2c1CCNC2 | -5 | -2 | 1 | 0 | 1 | 2
C[N+]1(C)C2CCC1CC(OC(=O)c1c[nH]c3ccccc13)C2 (configuration not stated) | 0 | 0 | 0 | -7 | -1 | -5
CCN1/C(=C/C=C/C2=[N+](CC)c3ccccc3C2(C)C)C(C)(C)c2ccccc21 | -14 | 97* | 365* | -24 | 501* | 95*
CCC[N+]12CCC(CC1)C(=C(c1ccccc1)c1ccccc1)C2 | -16 | 94* | 1 | -20 | -10 | 57*
COC(=O)C1=C(c2ccccc2)C[C@@H]2CC[C@H]1N2C | -20 | 63* | 1 | -39 | -11 | 21
C[N+](C)(C)c1ccccc1 | 1 | -1 | 2 | -17 | 52* | -6
Cc1cc(-c2cc(C)c(N)c(C)c2)cc(C)c1N | 6 | -2 | 1 | 2 | 0 | -2
Cc1ccc(C(O)(c2ccc(C)c(C)c2)C2CN3CCC2CC3)cc1C (configuration not stated) | -2 | 14 | 4 | -9 | -5 | 0
Cc1[nH]c2ccc(OC(F)(F)F)cc2c1CCNCc1cccc([N+](=O)[O-])c1 | -11 | 29* | 24 | -13 | 17 | 16
O=[N+]([O-])c1ccc(N2CCCCCC2)c2nonc12 | -19 | 58* | 144* | -34 | 545* | 38*
C[C@H](CO)N1C[C@H](C)[C@H](CN(C)C(=O)Oc2ccccc2)OCc2cnnn2CCCC1=O | 6 | -3 | 0 | -2 | 0 | -18
COc1ccc(C(c2nnnn2C(C)(C)C)N2CCC3(CC2)C(=O)NCN3c2ccccc2)cc1 (configuration not stated) | 7 | -8 | -2 | 12 | 8 | -3
Cn1cc(C(=O)c2ccccc2)c2ccccc21 | 2 | -3 | 0 | -11 | 31* | -3
S=C1NCCN1 | -11 | -1 | 1 | -5 | 0 | 30*
Fc1ccc(C(OCCN2CCN(CCCc3ccccc3)CC2)c2ccc(F)cc2)cc1 | -15 | 8 | 5 | -17 | -1 | 20
